Measured values as given in ChEMBL document CHEMBL3046203, “Bioactivity-guided fractionation and GC/MS fingerprinting of Angelica sinensis and Angelica archangelica root components for antifungal and mosquito deterrent activity” (2009).
The source made the active and inactive calls. No cut-off for these calls is given here.

Columns and labels:
[1] = test system: Colletotrichum acutatum; assay: Antifungal activity against Colletotrichum acutatum assessed as appearance of diffuse zone of inhibition at 2 mM in 2 uL solution by direct bio-autography assay; assay type: functional, organism-based
[2] = test system: Colletotrichum gloeosporioides; assay: Antifungal activity against Colletotrichum gloeosporioides assessed as as appearance of diffuse zone of inhibition at 2 mM in 2 uL solution by direct bio-autography assay; assay type: functional, organism-based
[3] = test system: Anopheles stephensi; assay: Feeding deterrent activity against Anopheles stephensi assessed as proportion of mosquitoes not biting at 25 nmol/cm2 cloth relative to untreated control; assay type: functional
Procedure, shortened: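 Klun and Debboun in vitro module assay with mated nulliparous An. stephensi females (Delhi strain, 5-15 d old), given water only for 24 h before testing. Compounds were applied in ethanol to organdy cloth at 25 nmol/cm2 against an ethanol-treated control cloth. Conditions were 24-26 °C and 24-51% RH, 1300-1600 h, with 100 females (20 replicates). The proportion not biting was scored.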

[4] = test system: Aedes aegypti; assay: Feeding deterrent activity against Aedes aegypti liverpool assessed as proportion of mosquitoes not biting at 25 nmol/cm2 cloth relative to untreated control; assay type: functional
Procedure, shortened: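 In vitro Klun and Debboun module assay with mated nulliparous Ae. aegypti females (red eye Liverpool strain, 5-15 d old), denied water for 24 h before testing. Treatments in ethanol were applied to organdy cloth at 25 nmol/cm2, with an ethanol-treated cloth as control. Testing ran at 24-26 °C and 24-51% RH, 1300-1600 h, using 85 females (17 replicates). Read-out was the proportion not biting.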

[5] = test system: Colletotrichum gloeosporioides; assay: Antifungal activity against Colletotrichum gloeosporioides assessed as as appearance of diffuse zone of inhibition at 2 mM in 2 uL solution by direct bio-autography assay1; assay type: functional, organism-based

| SMILES | growth inhibition (GI) [1] | growth inhibition (GI) [2] | Ratio [3] | Ratio [4] | growth inhibition (GI) [5] |
| --- | --- | --- | --- | --- | --- |
| CCCCNC(=O)n1c(NC(=O)OC)nc2ccccc21 | Active | Active |  |  |  |
| CCN(CC)C(=O)c1cccc(C)c1 [DIETHYLTOLUAMIDE] |  |  | 0.51 | 0.67 |  |
| CC1=CCC[C@@H]2[C@@](C)(CC=O)[C@H](C)CC[C@@]12C [CALLICARPENAL] |  |  | 0.72 | 0.91 |  |
| CCC/C=C1\OC(=O)C2=C1CCC=C2 [LIGUSTILIDE] |  |  | 0.66 | 0.79 |  |
| Cc1cc(C2CC2)nc(Nc2ccccc2)n1 | Active | Active |  |  | Active |
| CO/C=C(/C(=O)OC)c1ccccc1Oc1cc(Oc2ccccc2C#N)ncn1 | Active | Active |  |  |  |
